HCT116 PTEN-null: PTEN-deleted cell growth suppression; viability, % at 10 µM; AID 827; actives 1.2% (n = 140,000); HCT116 PTEN-null viability, CellTiter-Glo, 60 h; active compounds read low;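 active means viability at or below a set limit, 4 SD under the median of all tested compounds, cut at about 3.7% in these data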;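 further: PTEN knockout HCT116 line with beta catenin targeted HCT116 as companion control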
Fibroblast inh: blocks proliferation of human lung fibroblasts; actives 1.1% (n = 85,000); LL 47 human lung fibroblast viability, ATP luminescence; active compounds read low; viability, % at 10 µM;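 active means viability at or below 50% in the single dose screen; inactive means viability above 50%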;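 further: compound exposure lasted 72 h before the ATP readout; 100% = median luminescence of untreated cell-only wells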
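Material: human LL 47 lung fibroblast cells; quantity: 1,150 cells/well; medium: IMEM plus 15% FBS; doses: 0.1% DMSO in all compound wells; timing: overnight attachment after seeding, then 72 h compound exposure at 37 °C; detection: CellTiter-Glo luminescence; measure: % viability of median cell-only signal; controls: cell-only wells, no compound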
HCT116 bCat-KO: beta-catenin-lacking colon tumor cell growth suppression | HCT116 beta-catenin knockout viability, CellTiter-Glo, 60 h; active compounds read low | viability, % at 10 µM | actives 1.5% (n = 140,000) | AID 818;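 active means viability at or under a set limit, the compound median less 4 SD, cut at about 6% in these data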;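 further: 0% = Hyamine 1622 control at 20 µM and 100% = untreated cell control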
HUVEC prolif 384: blocks proliferation of human endothelial cells. viability, % at 10 µM (by protocol). actives 1.1% (n = 86,000). HUVEC proliferation, CellTiter-Glo luminescence, 72 h; active compounds read low;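 active means viability at or below 30%; inactive means viability above 30%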;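 further: 100% = median luminescence of DMSO-only cell control wells on each plate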
H69AR inhibit: growth inhibitors of human H69AR lung tumor cells. H69AR lung tumor viability, ATP luminescence, 72 h; active compounds read low. viability, % at 10 µM. actives 6% (n = 85,000). AID 598;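 active means viability at or below 40%; inactive means viability above 40%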;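 further: multidrug resistant small cell line overexpressing MRP-1 efflux transporter; 100% = mean luminescence of untreated control wells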
An asterisk follows results filed as active; nt = not tested or not shown. The full list was thinned out, with hits kept by preference.

SMILES	HCT116 PTEN-null	Fibroblast inh	HCT116 bCat-KO	HUVEC prolif 384	H69AR inhibit
CCN(CC)S(=O)(=O)c1cc(-c2nnc(-c3ccc(Br)cc3)o2)ccc1Cl	40.4	99.0	25.7	101.1	80.2
CC(C)(C)N(NC(=O)Nc1ccc(Cl)c(Cl)c1)C(=O)c1ccccc1	3.4*	nt	8.6	nt	nt
COc1ccc(OC)c(C(=O)C2COC(=O)C2)c1 (stereo not drawn)	38.3	88.9	33.5	48.8	25.6*
CC(C)(C)NC(=O)CSc1ncnc2c1nnn2Cc1ccccc1Cl	3.2*	59.5	4.1*	88.8	3.0*
CC(=O)Nc1nnc(SCc2ccccc2F)s1	110.5	100.5	98.1	91.3	91.2
Cc1ccc(C23CC4CC(CC(NC(=O)N5CCN(C)CC5)(C4)C2)C3)cc1	1.6*	84.6	1.5*	71.7	83.2
CC1CN(S(=O)(=O)c2ccc(C(=O)Nc3ccc(S(=O)(=O)Nc4nccs4)cc3)cc2)CC(C)O1 (stereo not drawn)	94.5	nt	90.3	nt	nt
Cc1ccccc1-c1cc(-c2ccccc2O)n[nH]1	33.5	76.9	21.7	41.8	32.8*
Cn1c(SCC(=O)N2c3ccccc3Sc3ccccc32)nc2ccccc21	73.8	nt	82.1	nt	nt
O=C(CN1CCN(C(=O)c2ccco2)CC1)Nc1c2c(nc3c1CCC3)CCCC2	102.8	92.3	97.4	99.0	82.3
Cc1cc(/C=C(\C#N)C(=O)O)c(C)n1C1CC1	94.1	nt	95.5	nt	nt
COc1cccc(-c2nnc3sc(C4CCCCC4)nn23)c1	17.7	85.9	18.0	67.7	54.8
COC(=O)c1cc(COC(=O)c2ccc(OC)c(S(=O)(=O)N3CCCC3)c2)oc1C	95.8	99.8	88.8	98.9	59.2
CCOc1ccc2[nH]c(=O)c(CN(Cc3ccco3)Cc3nnnn3Cc3ccccc3)cc2c1	62.2	99.2	72.2	85.5	38.1*
CCOC(=O)c1c(CN2CCN(CCO)CC2)n(C)c2cc(Br)c(OC)cc12	41.2	71.6	54.0	45.5	16.5*
CNc1ccc(Br)cc(C(=O)/C=C/c2cccc(OC)c2)c1=O	25.3	8.8*	23.6	22.1*	-0.2*
N#CC1=C(N)SC(N)=C(C#N)C1CCC1CCCCC1	78.0	93.4	79.0	68.5	85.0
CCCCN=C(C)c1c(O)c2ccccc2oc1=O	82.2	nt	96.3	93.1	99.2
O=c1c2c(nc3c(-c4ccccc4)c[nH]n13)CCCC2	111.1	78.9	89.1	83.1	58.2
Cn1c(=O)c2c(SCC(=O)NCC3CCCO3)nc(-c3cccs3)nc2n(C)c1=O (stereo not drawn)	nt	95.6	nt	89.4	28.8*
CCOC(=O)N1CCC(n2c(=S)[nH]c3cc(OCC)c(OCC)cc3c2=O)CC1	84.4	12.2*	86.4	27.5*	22.3*
COc1ccc(CCNC(=O)CN(C)S(=O)(=O)c2ccc(Br)s2)cc1OC	88.6	nt	91.3	nt	nt
COc1ccccc1C1C(C(C)=O)=C(C)N=c2s/c(=C\c3cc(OC)c(OC)c(OC)c3)c(=O)n21 (stereo not drawn)	73.5	92.7	81.0	79.7	30.4*
O=C(CCCCCN1C(=O)CCC1=O)Nc1ccc2c(c1)OCCO2	92.9	93.9	98.1	95.2	88.2
CCOC(=O)C1CCN(C(c2cc(OC)c(OC)c(OC)c2)c2sc3nc(C)nn3c2O)CC1 (stereo not drawn)	84.5	104.9	83.5	99.4	104.2
SMILES	HCT116 PTEN-null	Fibroblast inh	HCT116 bCat-KO	HUVEC prolif 384	H69AR inhibit
COC(=O)c1nc(NC2=NCCCCC2)n[nH]1	106.7	nt	113.7	94.2	39.2*
c1ccc(CN2CCC3(CC2)Nc2ccccc2CO3)cc1	89.0	90.3	95.8	94.5	92.7
COc1ccc2nc(NC(=O)CSc3nc4ccccc4o3)sc2c1	103.3	94.9	99.1	86.3	7.1*
CCOC(=O)C1=C(C)Nc2ncnn2C1/C=C/c1ccccc1 (stereo not drawn)	73.2	75.0	81.0	81.3	22.6*
Cc1ccc(C)c(N2CCN(C(=O)C(Cc3ccccc3)n3cccc3)CC2)c1 (stereo not drawn)	67.3	90.3	68.8	109.9	22.0*
Cc1nn(Cc2ccc(Cl)cc2Cl)c(Cl)c1/C=N/NC(=O)CNc1cccc(C(F)(F)F)c1	2.3*	nt	1.8*	nt	nt
Cc1nc(Nc2nc(CSc3nc4ccccc4[nH]3)cc(=O)[nH]2)nc2ccccc12	3.7*	nt	3.6*	nt	nt
COc1ccccc1N1CCN(C(=O)c2oc3ccc(F)cc3c2C)CC1	50.9	nt	60.6	nt	nt
CSCCOC(=O)c1[nH]c2c(c1C)C(=O)CC(c1ccco1)C2 (stereo not drawn)	13.0	55.0	10.3	50.0	36.6*
CCCC(=O)Nc1ccc(C(=O)N/N=C/c2ccc([N+](=O)[O-])o2)cc1	1.9*	nt	2.7*	nt	nt
COc1ccc(OC)c(NC(=O)Cn2c(-c3ccc(Cl)cc3)noc2=O)c1	102.7	103.1	88.5	92.7	92.3
COc1cc(NC(=O)Cn2nnc(-c3ccccc3N)n2)cc(OC)c1	90.9	96.6	96.6	95.1	29.5*
O=C(N/C(=C\c1cccnc1)C(=O)N1CCOCC1)c1cccc(Br)c1	94.0	nt	97.2	nt	nt
CC(=O)Oc1ccc2ccccc2c1C(NC(=O)Cc1ccccc1)c1ccc(Cl)cc1 (stereo not drawn)	0.9*	nt	0.8*	nt	nt
Cc1cc(C)n(-c2nc(NC(C)C)nc(NC(C)C)n2)n1	56.6	nt	41.9	nt	nt
CN1C(=O)C2(C(C#N)=C(N)Oc3n[nH]c(-c4ccc(Cl)cc4)c32)c2ccccc21 (stereo not drawn)	87.0	96.8	85.0	94.2	66.9
Cc1ccc(S(=O)(=O)Cn2nnnc2C(CC(C)C)N2CCN(c3ccc(F)cc3)CC2)cc1 (stereo not drawn)	68.9	93.4	74.5	98.2	57.5
CN1CCN(c2ccc(S(=O)(=O)N3CCCCC3)cc2NC(=O)c2ccc(C#N)cc2)CC1	88.1	nt	87.5	nt	nt
Cc1ccc2nc(NCCO)nc(-c3ccccc3)c2c1	41.3	76.5	47.0	69.3	24.9*
COc1ccccc1N(CC(=O)NC(C)(C)C)C(=O)C1CSC(=O)C1 (stereo not drawn)	91.2	106.6	87.5	95.4	99.6
N#CC1=C(N)Oc2c(ccc3cccnc23)C1c1cccnc1 (stereo not drawn)	4.0	nt	4.5*	nt	nt
CS(=O)(=O)N1CCN(c2ccccc2NC(=O)CSc2nnc(-c3ccco3)o2)CC1	88.7	nt	90.6	nt	nt
COc1ccc(/C=N/n2c(SC)nnc2-c2ccccc2)cc1C	68.5	88.1	80.0	86.9	26.2*
O=C(Nc1ccc2nc(-c3ccccc3)[nH]c2c1)c1ccco1	73.0	93.1	75.3	88.3	38.8*
O=C(CCCCn1c(=O)c2ccccc2n(CC(=O)Nc2cccc(F)c2)c1=O)NCc1ccco1	101.9	74.6	97.8	88.2	91.6
CC1S/C(=N/N=C2CCCCC2)NC1=O (stereo not drawn)	100.5	nt	100.1	nt	nt
O=Cc1c(Sc2ccccn2)nc2ccccn2c1=O	81.0	102.0	77.6	85.4	21.7*

Assay outcomes deposited in PubChem BioAssay by SRMLSC.
